The source of these data is ChEMBL document CHEMBL4732148 (Eur J Med Chem, 2021).

Data set [1] relates to Hepatitis C virus. As to the kind of experiment: Ratio of IC50 for antiviral activity against HCV infected in human Huh-7 cells assessed as reduction in viral replication preincubated for 2 hrs followed by replacement with fresh culture medium and measured after 46 hrs by luciferase reporter gene assay to IC50 for antiviral activity against HCV infected in human Huh-7 cells assessed as reduction in viral replication measured after 48 hrs by …. It counts as functional, Hepacivirus hominis.

A short description of data set [2]: Stability in pH 8 aqueous buffer assessed as parent compound remaining at 200 uM measured after 4 hrs by UV spectrophotometry. Type of data set: physicochemical. Conditions: read-out: Stabilty. The procedure, abridged: (§1)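 Compound diluted to […] in aqueous buffers at pH 1.0, 2.0, 4.0, 6.0 or 8.0 and held 4 h at 40 °C. Intact prodrug separated by reverse-phase HPLC. 260 nm peak area after incubation compared with untreated prodrug, giving % remaining.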

For data set [3], the system named is Hepatitis C virus. The data set is described as follows: Antiviral activity against HCV infected in human Huh-7 cells assessed as reduction in viral replication at 25 to 1000 nM measured after 48 hrs in presence of deoxycytidine by luciferase reporter gene assay. It counts as functional, organism-based. Conditions: Hepacivirus hominis, dose 25-1000 nM. The procedure, abridged:
(§2)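 Huh7 cells carrying an HCV luciferase replicon, grown in DMEM with 10% FBS and G418. Cells treated 48 h continuously with compound at 25–1,000 nM, either alone or together with 50 µM cytidine or 2′-deoxycytidine. Luciferase activity read in lysates. Three biological replicates, SD.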

A short description of data set [4]: Stability in pH 4 aqueous buffer assessed as parent compound remaining at 200 uM measured after 4 hrs by UV spectrophotometry. It counts as physicochemical. Conditions: read-out: Stabilty. The procedure, abridged: as §1
Data set [5] deals with Hepatitis C virus. As to the kind of experiment: Antiviral activity against HCV infected in human Huh-7 cells assessed as reduction in viral replication at 500 nM measured after 48 hrs by luciferase reporter gene assay. Type of data set: functional, organism-based. Conditions: Hepacivirus hominis. The procedure, abridged:
(§3)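 Huh7 luciferase replicon cells treated with 500 nM compound or mock for up to 48 h. Cells were lysed at various times and the lysates snap-frozen in liquid nitrogen. All lysates were then assayed for luciferase together.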

Data set [6] can be described thus: Cytotoxicity against human Huh-7 cells assessed as reduction in cell viability measured after 48 hrs in presence of ENT1 inhibitor NBTI […]. It counts as cell-based. Conditions: with NBTI (ENT1 inhibitor; concentration not stated), read-out: TC50.
A short description of data set [7]: Cytotoxicity against human Huh-7 cells assessed as reduction in cell viability measured after 48 hrs by celltiter-glo assay. Conditions: read-out: TC50. It counts as cell-based.
Data set [8] in a line: Ratio of IC50 for antiviral activity against HCV infected in human Huh-7 cells in presence of esterase inhibitor bis-p-nitrophenyl phosphate to antiviral activity against HCV infected in human Huh-7 cells in absence of esterase inhibitor bis-p-nitrophenyl phosphate. It counts as functional, Hepacivirus hominis.
Data set [9] is described as follows: Ratio of gemcitabine TC50 to test compound TC50 for cytotoxicity against human BXPC-3 cells assessed as reduction in cell viability. Type of data set: cell-based.
Data set [10] is described as follows: Ratio of gemcitabine TC50 to test compound TC50 for cytotoxicity against human MCF7 cells assessed as reduction in cell viability. It counts as cell-based.
A short description of data set [11]: Cytotoxicity against human BXPC-3 cells assessed as reduction in cell viability measured after 96 hrs by celltiter-glo assay. Conditions: read-out: TC50. Type of data set: cell-based.
The nature of data set [12]: Stability in pH 2 aqueous buffer assessed as parent compound remaining at 200 uM measured after 4 hrs by UV spectrophotometry. Type of data set: physicochemical. Conditions: read-out: Stabilty. The procedure, abridged:
as §1

The nature of data set [13]: Cytotoxicity against human MCF7 cells assessed as reduction in cell viability measured after 96 hrs by celltiter-glo assay. Conditions: read-out: TC50. Type of data set: cell-based.
In data set [14] the test system is Hepatitis C virus. The data set is described as follows: Antiviral activity against HCV infected in human Huh-7 cells assessed as reduction in viral replication measured after 48 hrs in presence of human carboxylesterase 1/2 inhibitor benzil by luciferase reporter gene assay. It counts as functional, organism-based, Hepacivirus hominis. Conditions: Huh-7, 48 h. The method, boiled down: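 Huh7 cells carrying an HCV luciferase-reporter replicon, grown with 10% FBS and G418, were seeded at 10,000 cells/well and left 24 h to attach. Three biological replicates were treated with graded compound in DMEM/10% FBS/0.5% DMSO with benzil present, for 48 h at 37 °C. Bright-Glo luciferase was read, and IC50 came from a four-parameter logistic fit.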

A short description of data set [15]: Prodrug conversion assessed as human carboxylesterase 1/2-mediated gemcitabine release measured after 1 hr by HPLC analysis. It counts as ADME.
In data set [16] the test system is Hepatitis C virus. As to the kind of experiment: Antiviral activity against HCV infected in human Huh-7 cells assessed as reduction in viral replication measured after 48 hrs in presence of esterase inhibitor bis-p-nitrophenyl phosphate by luciferase reporter gene assay. Type of data set: functional, organism-based, Hepacivirus hominis. Conditions: Huh-7, 48 h.

The nature of data set [17]: Stability in pH 1 aqueous buffer assessed as parent compound remaining at 200 uM measured after 4 hrs by UV spectrophotometry. Conditions: read-out: Stabilty. It counts as physicochemical. The procedure, abridged:
as §1

Data set [18] can be described thus: Ratio of IC50 for antiviral activity against HCV infected in human Huh-7 cells in presence of human carboxylesterase 1/2 inhibitor benzil to antiviral activity against HCV infected in human Huh-7 cells in absence of human carboxyesterases1/2 inhibitor benzil. Type of data set: functional, Hepacivirus hominis.
For data set [19], the system named is Hepatitis C virus. As to the kind of experiment: Synergistic antiviral activity against HCV infected in human Huh-7 cells assessed as reduction in viral replication measured after 48 hrs in presence of NS5A inhibitor daclatasvir. by luciferase reporter gene assay. It counts as functional, organism-based. Conditions: Hepacivirus hominis. The method, boiled down: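 Replicon Huh7 cells treated 48 h with compound across 0.001–10,000 nM, each series at a fixed daclatasvir level from 0.005–0.025 nM. Luciferase read as above. A, B and C from the fits gave compound IC50 at each daclatasvir concentration, and these were plotted on an isobologram.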

A short description of data set [20]: Stability in pH 6 aqueous buffer assessed as parent compound remaining at 200 uM measured after 4 hrs by UV spectrophotometry. Type of data set: physicochemical. Conditions: read-out: Stabilty. The procedure, abridged:
as §1

Data set [21] has as its system Hepatitis C virus. As to the kind of experiment: Synergistic antiviral activity against HCV infected in human Huh-7 cells assessed as reduction in viral replication measured after 48 hrs in presence of NS5B inhibitor PSI-6130. by luciferase reporter gene assay. Conditions: Hepacivirus hominis. Type of data set: functional, organism-based.
In data set [22] the test system is Hepatitis C virus. The data set is described as follows: Antiviral activity against HCV infected in human Huh-7 cells assessed as reduction in viral replication at 500 nM measured after 24 to 30 hrs by luciferase reporter gene assay. The arrangement: scale not given: the % may be the effect or the level left. Conditions: time 24-30 hrs. Type of data set: functional, Hepacivirus hominis. The procedure, abridged: as §3

Data set [23] relates to Hepatitis C virus. The data set is described as follows: Antiviral activity against HCV infected in human Huh-7 cells assessed as reduction in viral replication preincubated for 2 hrs followed by replacement with fresh culture medium and measured after 46 hrs by luciferase reporter gene assay. Type of data set: functional, organism-based, Hepacivirus hominis. The method, boiled down:
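HCV luciferase-replicon Huh7 cells were seeded at 10,000 cells/well and allowed 24 h to attach. Three biological replicates were exposed to graded compound in DMEM/10% FBS/0.5% DMSO for 2 h only, then the medium was replaced with fresh growth medium for 46 h at 37 °C.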

Data set [24] can be described thus: Toxicity in human Huh-7 cells assessed as reduction in cell viability measured after 96 hrs by celltiter-glo assay. It counts as cell-based. Conditions: read-out: TC50.
The test system of data set [25] is Hepatitis C virus. As to the kind of experiment: Antiviral activity against HCV infected in human Huh-7 cells assessed as reduction in viral replication measured after 48 hrs by luciferase reporter gene assay. Conditions: Huh-7, 48 h. Type of data set: functional, organism-based, Hepacivirus hominis. The procedure, abridged: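 Replicon-bearing Huh7 cells seeded at 10,000/well and allowed to attach for 24 h at 37 °C. Triplicate biological wells then treated 48 h with compound in DMEM, 10% FBS, 0.5% DMSO final. Bright-Glo luminescence expressed relative to untreated cells. IC50 from a four-parameter logistic fit.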

Data set [26] has as its system Hepatitis C virus. As to the kind of experiment: Antiviral activity against HCV infected in human Huh-7 cells assessed as reduction in viral replication at 25 to 1000 nM measured after 48 hrs in presence of cytidine by luciferase reporter gene assay. It counts as functional, organism-based. Conditions: Hepacivirus hominis, dose 25-1000 nM. The procedure, abridged:
as §2

The subject of data set [27] is Hepatitis C virus. The data set is described as follows: Antiviral activity against HCV infected in human Huh-7 cells assessed as reduction in viral replication at 500 nM measured after 36 hrs by luciferase reporter gene assay. Conditions: Hepacivirus hominis. Type of data set: functional, organism-based. The procedure, abridged:
as §3

The subject of another data set is HepG2. As to the kind of experiment: Cytotoxicity against human HepG2 cells assessed as reduction in cell viability measured after 96 hrs by celltiter-glo assay. Type of data set: functional. Conditions: read-out: TC50 (the source's name).
Data set [28] in a line: Cytotoxicity against HEK293 cells assessed as reduction in cell viability measured after 96 hrs by celltiter-glo assay. It counts as cell-based. Conditions: human, read-out: TC50.
For data set [29], the system named is Hepatitis C virus. As to the kind of experiment: Antiviral activity against HCV infected in human Huh-7 cells assessed as reduction in viral replication at 500 nM measured within 6 hrs by luciferase reporter gene assay. The arrangement: scale not given: the % may be the effect or the level left. Type of data set: functional, Hepacivirus hominis. Conditions: time hrs <=6. The method, boiled down: as §3

Each structure is given as a SMILES string. Activity calls are given as the source filed them. The rule behind the calls is not given here.

As for `COc1cc(C(=O)Nc2ccn([C@@H]3O[C@H](CO)[C@@H](O)C3(F)F)c(=O)n2)cc(OC)c1OC`, the “Ratio IC50” value is listed as 56 in the data set with Hepatitis C virus [1], 1.6 in [8] and 2.5 in [18]. For the same compound, the remaining at 4 h, 200 µM is 82.7% in data set [2]; 98.6% in data set [4]; 87% in [12]; 86% in [17]; 99.5% in [20]. Further, the result in the data set with Hepatitis C virus [3] and with Hepatitis C virus [26] was inactive. For the same compound, the result with Hepatitis C virus [5], with Hepatitis C virus [19], with Hepatitis C virus [21] and with Hepatitis C virus [27] was Active. The CC50 at 48 h was determined as 398000 nM in data set [6] and 490000 nM in [7]. The selectivity ratio in [9] is not above 620; in data set [10], not above 24. The CC50 at 96 h turned out to be 1800 nM in data set [11], 570 nM in data set [13], 5100 nM in data set [24] and 1300 nM in [28]. In addition, the IC50 amounted to 125 nM with Hepatitis C virus [14], 81 nM in the data set with Hepatitis C virus [16], 2800 nM with Hepatitis C virus [23] and 49.3 nM in the data set with Hepatitis C virus [25]. In addition, in data set [15], the Drug metabolism result is “Metabolite_Detected”. In addition, in the data set on Hepatitis C virus [22], the Activity was determined as 50%. The CC50 with HepG2 amounted to 1700 nM.

For the compound `O=C(Nc1ccn([C@@H]2O[C@H](CO)[C@@H](O)C2(F)F)c(=O)n1)c1ccc2c(c1)OCO2`, the “Ratio IC50” value in the data set with Hepatitis C virus [1] worked out at 51. Further, the remaining at 4 h, 200 µM was 92% in data set [2]; 100% in data set [4]; 100% in data set [12]; 64% in [17]; 100% in data set [20]. For the same compound, the figures for the CC50 at 48 h in [6] and in [7] were 440000 nM and 470000 nM, respectively. For the same compound, the results for the selectivity ratio in [9] and in data set [10] were not above 620 and not above 24, respectively. Besides, the CC50 at 96 h came to 720 nM in data set [11], 1200 nM in data set [13], 7000 nM in data set [24] and 4100 nM in data set [28]. For the same compound, the values for the IC50 in the data set with Hepatitis C virus [23] and in the data set on Hepatitis C virus [25] were 3100 nM and 59.8 nM, respectively. The CC50 in the data set on HepG2 stood at 2800 nM.

`Nc1ccn([C@@H]2O[C@H](CO)[C@@H](O)C2(F)F)c(=O)n1` [GEMCITABINE]: the Activity in the data set with Hepatitis C virus [29] worked out at 50%. Further, the remaining at 4 h, 200 µM in data set [2] is 100%; in data set [4], 98%; in [12], 88%; in [17] it was 79%; in data set [20], 100%. Also, the outcome in the data set on Hepatitis C virus [3] and with Hepatitis C virus [26] was inactive. In addition, the CC50 at 48 h in [6] was more than 500000 nM. For the same compound, the CC50 at 96 h in data set [11] stood at 2.9 nM; in data set [13], 67 nM; in data set [24], 3400 nM; in [28] it was 560 nM. Moreover, the results for the half-inhibitory concentration (IC50) with Hepatitis C virus [23] and in the data set on Hepatitis C virus [25] were 170 nM and 58 nM, respectively. The CC50 in the data set with HepG2 amounted to 310 nM.
